What was measured:
[1] = molecular target: Tyrosine-protein kinase ABL2 (Homo sapiens) (UniProt P42684); test: Inhibition of ABL2 at 1 uM
Procedure, shortened: (§1)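 Ambit KINOMEscan screen at a single concentration across a 250–400 kinase panel, recorded as percent inhibition. Selectivity was expressed as S(90), the fraction of kinases inhibited >90%.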

[2] = molecular target: BDNF/NT-3 growth factors receptor (Homo sapiens) (UniProt Q16620); test: Inhibition of TRKB at 1 uM
Procedure, shortened: (§2)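 Single-concentration screen on the Ambit KINOMEscan platform, run against a panel of 250–400 kinases. Per-kinase inhibition was also summarized as S(90), the fraction of kinases inhibited by more than 90%.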

[3] = molecular target: Serine/threonine-protein kinase RIO2 (Homo sapiens) (UniProt Q9BVS4); test: Inhibition of RIOK2 at 1 uM
[4] = molecular target: Cyclin-dependent kinase 8 (Homo sapiens) (UniProt P49336); test: Inhibition of CDK8 at 1 uM
[5] = molecular target: ALK tyrosine kinase receptor (Homo sapiens, UniProt Q9UM73); test: Inhibition of ALK by time-resolved fluorescence assay
Procedure, shortened: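 Baculovirus-expressed ALK (30 ng/ml) on plates coated with GST–PLC-gamma substrate in TBS. Reaction ran 15 min at 37 °C. Europium-labeled anti-phosphotyrosine antibody was added for 1 h at 37 °C, then enhancement solution for 30 min, and TRF was read. IC50 came from a variable-slope sigmoidal fit of % inhibition vs log concentration.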

[6] = system: Tyrosine-protein kinase ABL1 (Homo sapiens), P00519 [Y253F]; test: Inhibition of ABL1 Y253F mutant at 1 uM; procedure, shortened: as §1
[7] = molecular target: T1, Serine/threonine-protein kinase 36 (Homo sapiens) (UniProt Q9NRP7); test: Inhibition of STK36 at 1 uM
T1 sequence (whole entry): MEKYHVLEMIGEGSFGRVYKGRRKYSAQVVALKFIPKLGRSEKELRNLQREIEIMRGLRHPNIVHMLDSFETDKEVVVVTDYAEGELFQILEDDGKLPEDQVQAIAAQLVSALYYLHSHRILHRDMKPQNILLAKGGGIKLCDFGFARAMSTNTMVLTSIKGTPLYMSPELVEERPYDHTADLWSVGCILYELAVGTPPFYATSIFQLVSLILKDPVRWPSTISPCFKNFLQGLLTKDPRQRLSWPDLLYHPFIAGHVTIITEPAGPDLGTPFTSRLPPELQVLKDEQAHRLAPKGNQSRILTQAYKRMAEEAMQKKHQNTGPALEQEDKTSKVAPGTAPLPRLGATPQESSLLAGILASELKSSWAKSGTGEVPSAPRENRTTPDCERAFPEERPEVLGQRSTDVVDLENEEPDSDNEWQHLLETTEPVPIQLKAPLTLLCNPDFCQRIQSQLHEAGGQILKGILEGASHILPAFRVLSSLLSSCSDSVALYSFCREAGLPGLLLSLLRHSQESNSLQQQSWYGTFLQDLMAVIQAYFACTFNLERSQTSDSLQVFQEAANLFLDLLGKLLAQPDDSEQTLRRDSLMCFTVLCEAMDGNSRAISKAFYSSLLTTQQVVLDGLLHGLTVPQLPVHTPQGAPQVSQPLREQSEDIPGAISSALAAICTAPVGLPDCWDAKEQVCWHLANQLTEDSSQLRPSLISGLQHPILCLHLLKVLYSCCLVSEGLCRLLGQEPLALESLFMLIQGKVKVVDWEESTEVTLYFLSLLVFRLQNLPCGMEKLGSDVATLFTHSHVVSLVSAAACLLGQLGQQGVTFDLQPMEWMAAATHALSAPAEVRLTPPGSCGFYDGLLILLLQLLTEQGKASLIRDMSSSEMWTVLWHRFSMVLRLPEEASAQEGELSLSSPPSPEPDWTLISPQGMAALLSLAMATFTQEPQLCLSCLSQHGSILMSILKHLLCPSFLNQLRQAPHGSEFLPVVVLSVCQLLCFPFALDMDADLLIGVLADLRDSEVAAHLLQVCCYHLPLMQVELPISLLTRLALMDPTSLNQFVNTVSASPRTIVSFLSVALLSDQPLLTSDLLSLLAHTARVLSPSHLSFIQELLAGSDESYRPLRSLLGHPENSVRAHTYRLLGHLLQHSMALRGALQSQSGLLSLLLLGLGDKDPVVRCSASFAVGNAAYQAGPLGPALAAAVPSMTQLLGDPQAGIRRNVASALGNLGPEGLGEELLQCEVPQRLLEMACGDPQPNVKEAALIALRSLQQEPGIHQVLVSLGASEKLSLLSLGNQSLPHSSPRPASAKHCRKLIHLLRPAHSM

[8] = system: Epidermal growth factor receptor (Homo sapiens), P00533 [L858R]; test: Inhibition of EGFR L858R mutant at 1 uM; format: protein assay
Procedure, shortened: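 Single-concentration screen using Ambit Bioscience KINOMEscan technology across a panel of 250–400 kinases. Per-kinase inhibition from this screen was summarized as S(90), the fraction of kinases inhibited by more than 90%.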

[9] = system: Phosphatidylinositol 4,5-bisphosphate 3-kinase catalytic subunit alpha isoform (Homo sapiens), P42336 [E545K]; test: Inhibition of PIK3CA E545K mutant at 1 uM
[10] = molecular target: NT-3 growth factor receptor (Homo sapiens) (UniProt Q16288); test: Inhibition of TRKC at 1 uM
[11] = molecular target: Ribosomal protein S6 kinase alpha-2 (Homo sapiens) (UniProt Q15349); test: Inhibition of RPS6KA2 N-terminal domain1 at 1 uM
[12] = system: Proto-oncogene tyrosine-protein kinase receptor Ret (Homo sapiens), P07949 [V804L]; test: Inhibition of RET V804L mutant at 1 uM
[13] = molecular target: LIM domain kinase 1 (Homo sapiens) (UniProt P53667); test: Inhibition of LIMK1 at 1 uM; procedure, shortened: as §2
LIM domain kinase 1 (Homo sapiens), sequence (P53667 whole entry, looked up, the tested form may be a part): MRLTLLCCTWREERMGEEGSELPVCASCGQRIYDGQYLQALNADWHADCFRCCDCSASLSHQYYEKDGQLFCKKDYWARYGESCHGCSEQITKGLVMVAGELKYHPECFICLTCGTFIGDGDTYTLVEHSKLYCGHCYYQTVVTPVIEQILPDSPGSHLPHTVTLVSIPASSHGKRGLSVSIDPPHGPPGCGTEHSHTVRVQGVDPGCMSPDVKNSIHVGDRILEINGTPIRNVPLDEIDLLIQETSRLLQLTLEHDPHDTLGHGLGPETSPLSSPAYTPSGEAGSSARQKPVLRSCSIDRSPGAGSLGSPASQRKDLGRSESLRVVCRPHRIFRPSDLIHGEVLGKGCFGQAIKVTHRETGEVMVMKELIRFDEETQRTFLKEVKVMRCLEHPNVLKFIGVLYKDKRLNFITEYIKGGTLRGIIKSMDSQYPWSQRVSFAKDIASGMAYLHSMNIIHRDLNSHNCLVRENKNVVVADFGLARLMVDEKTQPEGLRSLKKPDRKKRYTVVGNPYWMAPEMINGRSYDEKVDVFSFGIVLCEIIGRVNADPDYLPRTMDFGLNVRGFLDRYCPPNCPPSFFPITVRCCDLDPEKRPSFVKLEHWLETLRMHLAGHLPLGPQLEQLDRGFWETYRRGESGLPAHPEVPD

NT-3 growth factor receptor (Homo sapiens), sequence (Q16288 32-839 limits assumed): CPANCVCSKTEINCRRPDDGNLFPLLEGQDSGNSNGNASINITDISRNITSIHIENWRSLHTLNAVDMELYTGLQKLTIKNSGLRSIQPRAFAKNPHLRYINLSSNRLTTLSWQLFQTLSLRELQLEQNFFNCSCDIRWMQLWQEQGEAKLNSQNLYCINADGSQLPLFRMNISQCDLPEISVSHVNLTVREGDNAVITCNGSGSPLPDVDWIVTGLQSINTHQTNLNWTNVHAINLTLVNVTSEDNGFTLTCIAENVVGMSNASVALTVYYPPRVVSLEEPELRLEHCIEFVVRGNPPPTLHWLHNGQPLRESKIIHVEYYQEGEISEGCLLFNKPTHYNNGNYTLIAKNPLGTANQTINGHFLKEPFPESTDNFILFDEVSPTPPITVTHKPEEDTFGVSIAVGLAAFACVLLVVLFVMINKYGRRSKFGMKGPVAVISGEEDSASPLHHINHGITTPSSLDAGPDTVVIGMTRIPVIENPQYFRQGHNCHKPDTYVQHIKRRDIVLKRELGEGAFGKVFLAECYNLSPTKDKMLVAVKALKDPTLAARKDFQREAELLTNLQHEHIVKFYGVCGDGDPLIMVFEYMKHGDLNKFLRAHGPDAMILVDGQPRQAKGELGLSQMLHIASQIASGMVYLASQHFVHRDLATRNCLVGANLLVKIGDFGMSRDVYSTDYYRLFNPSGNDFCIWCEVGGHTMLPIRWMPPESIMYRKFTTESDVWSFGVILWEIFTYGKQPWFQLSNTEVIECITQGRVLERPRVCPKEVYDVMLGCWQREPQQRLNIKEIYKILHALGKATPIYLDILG
Tyrosine-protein kinase ABL2 (Homo sapiens), sequence (P42684 whole entry): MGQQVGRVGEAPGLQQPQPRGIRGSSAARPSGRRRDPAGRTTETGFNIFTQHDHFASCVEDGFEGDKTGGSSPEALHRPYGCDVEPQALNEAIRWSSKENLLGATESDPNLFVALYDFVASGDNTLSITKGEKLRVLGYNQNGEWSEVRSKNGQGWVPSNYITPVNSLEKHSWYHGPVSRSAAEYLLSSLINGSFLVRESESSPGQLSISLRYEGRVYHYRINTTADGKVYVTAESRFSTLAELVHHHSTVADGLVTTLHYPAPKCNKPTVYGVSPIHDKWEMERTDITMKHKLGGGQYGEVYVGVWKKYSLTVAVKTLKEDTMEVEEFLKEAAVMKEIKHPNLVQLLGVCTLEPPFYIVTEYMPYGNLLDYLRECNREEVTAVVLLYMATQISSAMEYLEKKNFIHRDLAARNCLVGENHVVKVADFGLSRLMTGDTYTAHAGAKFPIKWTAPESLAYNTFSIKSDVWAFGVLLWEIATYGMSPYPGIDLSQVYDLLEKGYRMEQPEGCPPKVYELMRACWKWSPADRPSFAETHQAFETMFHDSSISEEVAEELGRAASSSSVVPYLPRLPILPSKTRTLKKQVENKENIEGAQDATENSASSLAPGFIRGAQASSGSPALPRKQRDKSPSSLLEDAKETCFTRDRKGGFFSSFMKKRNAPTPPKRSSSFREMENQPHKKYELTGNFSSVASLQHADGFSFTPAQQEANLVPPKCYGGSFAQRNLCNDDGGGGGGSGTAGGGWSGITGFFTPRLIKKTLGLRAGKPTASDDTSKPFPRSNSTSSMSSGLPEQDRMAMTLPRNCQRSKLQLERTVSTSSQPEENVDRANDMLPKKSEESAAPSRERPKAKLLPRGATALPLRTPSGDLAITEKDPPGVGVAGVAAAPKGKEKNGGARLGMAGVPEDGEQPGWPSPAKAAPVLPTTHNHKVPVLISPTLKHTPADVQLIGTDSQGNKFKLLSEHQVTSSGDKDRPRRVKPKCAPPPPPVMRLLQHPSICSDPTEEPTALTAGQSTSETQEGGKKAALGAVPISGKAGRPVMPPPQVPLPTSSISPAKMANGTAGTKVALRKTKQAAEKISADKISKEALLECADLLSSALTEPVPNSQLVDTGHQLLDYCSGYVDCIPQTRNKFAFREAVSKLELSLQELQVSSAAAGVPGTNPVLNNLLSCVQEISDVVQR
Ribosomal protein S6 kinase alpha-2 (Homo sapiens), sequence (Q15349 whole entry, the tested form may be a part): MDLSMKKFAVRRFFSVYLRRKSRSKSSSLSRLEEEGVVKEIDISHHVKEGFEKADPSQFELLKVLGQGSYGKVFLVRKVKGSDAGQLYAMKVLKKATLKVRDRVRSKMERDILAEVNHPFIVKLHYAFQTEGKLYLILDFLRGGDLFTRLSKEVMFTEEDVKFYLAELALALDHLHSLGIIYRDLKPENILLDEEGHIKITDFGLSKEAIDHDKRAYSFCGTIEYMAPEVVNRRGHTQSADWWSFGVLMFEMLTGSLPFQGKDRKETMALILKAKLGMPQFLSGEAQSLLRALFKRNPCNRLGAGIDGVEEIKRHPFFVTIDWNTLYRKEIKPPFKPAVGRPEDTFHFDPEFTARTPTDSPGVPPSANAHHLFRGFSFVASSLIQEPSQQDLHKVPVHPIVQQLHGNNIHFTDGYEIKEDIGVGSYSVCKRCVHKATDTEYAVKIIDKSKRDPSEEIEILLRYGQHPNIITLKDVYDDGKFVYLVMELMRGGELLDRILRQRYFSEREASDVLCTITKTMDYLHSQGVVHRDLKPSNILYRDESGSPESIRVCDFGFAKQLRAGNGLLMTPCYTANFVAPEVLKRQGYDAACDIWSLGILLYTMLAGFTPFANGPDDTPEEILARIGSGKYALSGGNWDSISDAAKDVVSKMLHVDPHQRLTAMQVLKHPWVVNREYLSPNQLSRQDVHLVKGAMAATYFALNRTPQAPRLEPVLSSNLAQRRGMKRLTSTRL
Serine/threonine-protein kinase RIO2 (Homo sapiens), sequence (Q9BVS4 whole entry, looked up): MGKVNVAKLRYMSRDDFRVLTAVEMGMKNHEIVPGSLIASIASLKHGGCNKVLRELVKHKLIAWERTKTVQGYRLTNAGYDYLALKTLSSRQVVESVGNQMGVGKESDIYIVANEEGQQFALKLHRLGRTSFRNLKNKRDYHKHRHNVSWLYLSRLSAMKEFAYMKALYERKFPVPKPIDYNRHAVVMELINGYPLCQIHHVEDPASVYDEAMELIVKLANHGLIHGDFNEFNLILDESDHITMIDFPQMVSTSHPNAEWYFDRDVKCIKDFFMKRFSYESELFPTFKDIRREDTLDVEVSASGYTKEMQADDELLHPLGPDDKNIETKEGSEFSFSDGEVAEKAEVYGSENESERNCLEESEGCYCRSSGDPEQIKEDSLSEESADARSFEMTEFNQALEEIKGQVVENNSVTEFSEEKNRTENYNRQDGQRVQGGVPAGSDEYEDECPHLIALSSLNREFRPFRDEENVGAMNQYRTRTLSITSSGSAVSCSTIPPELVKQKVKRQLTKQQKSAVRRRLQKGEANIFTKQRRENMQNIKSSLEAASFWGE
Proto-oncogene tyrosine-protein kinase receptor Ret (Homo sapiens), P07949 [V804L], sequence (P07949 whole entry V804L, the tested form may be a part): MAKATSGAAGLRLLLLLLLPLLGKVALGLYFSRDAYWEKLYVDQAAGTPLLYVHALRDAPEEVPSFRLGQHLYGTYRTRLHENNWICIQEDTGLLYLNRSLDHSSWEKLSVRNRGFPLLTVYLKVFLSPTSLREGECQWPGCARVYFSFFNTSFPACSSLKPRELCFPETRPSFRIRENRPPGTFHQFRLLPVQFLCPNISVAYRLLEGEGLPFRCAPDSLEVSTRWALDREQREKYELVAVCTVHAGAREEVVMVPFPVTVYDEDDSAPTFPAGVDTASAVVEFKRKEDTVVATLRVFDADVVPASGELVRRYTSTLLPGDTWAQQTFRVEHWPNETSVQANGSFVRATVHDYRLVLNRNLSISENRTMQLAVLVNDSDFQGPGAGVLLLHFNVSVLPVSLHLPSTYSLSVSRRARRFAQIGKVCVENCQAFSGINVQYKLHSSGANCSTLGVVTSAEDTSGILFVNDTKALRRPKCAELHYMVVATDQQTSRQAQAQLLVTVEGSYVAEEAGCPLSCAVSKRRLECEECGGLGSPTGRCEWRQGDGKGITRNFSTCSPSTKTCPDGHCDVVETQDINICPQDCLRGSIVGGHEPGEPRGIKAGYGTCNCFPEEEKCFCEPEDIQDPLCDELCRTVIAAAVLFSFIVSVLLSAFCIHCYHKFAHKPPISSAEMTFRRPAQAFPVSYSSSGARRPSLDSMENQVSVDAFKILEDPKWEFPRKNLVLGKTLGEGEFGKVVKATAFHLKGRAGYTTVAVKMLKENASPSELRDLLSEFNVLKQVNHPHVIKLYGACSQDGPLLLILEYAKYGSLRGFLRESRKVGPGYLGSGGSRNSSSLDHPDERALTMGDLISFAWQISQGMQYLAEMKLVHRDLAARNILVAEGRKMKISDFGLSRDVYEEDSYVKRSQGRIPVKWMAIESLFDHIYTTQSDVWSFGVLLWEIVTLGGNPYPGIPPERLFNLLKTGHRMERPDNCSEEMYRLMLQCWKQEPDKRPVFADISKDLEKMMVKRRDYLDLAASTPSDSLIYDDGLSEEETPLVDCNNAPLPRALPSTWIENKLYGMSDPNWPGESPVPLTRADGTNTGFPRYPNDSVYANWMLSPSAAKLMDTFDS

Structure (SMILES)	inhibition [1] [%]	inhibition [2] [%]	inhibition [3] [%]	inhibition [4] [%]	IC50 [5] [nM]	inhibition [6] [%]	inhibition [7] [%]	inhibition [8] [%]	inhibition [9] [%]	inhibition [10] [%]	inhibition [11] [%]	inhibition [12] [%]	inhibition [13] [%]
O=C(O)c1ccc(-c2cnc3c(c2)N(Cc2cc(Cl)ccc2C(F)(F)F)CCN3)cc1	< 50	65			1300			< 50		< 50	< 50		< 50
O=C(c1ccc(-c2cnc3c(c2)N(Cc2cc(Cl)ccc2C(F)(F)F)CCN3)cc1)N1CCCCC1	< 50	< 50			121	< 50		< 50		< 50	< 50		< 50
COC1CCN(C(=O)c2ccc(-c3cnc4c(c3)N(Cc3cc(Cl)ccc3C(F)(F)F)CCN4)cc2)CC1	< 50	< 50			40	< 50		< 50		< 50	< 50		< 50
FC(F)(F)c1ccc(Cl)cc1CN1CCNc2ncc(-c3ccnc(N4CCNCC4)c3)cc21	< 50	79	< 50	< 50	10	< 50	< 50	< 50	< 50	< 50	< 50	89	< 50
O=C(c1ccc(-c2cnc3c(c2)N(Cc2cc(Cl)ccc2C(F)(F)F)CCN3)cc1)N1CCC(N2CCCC2)CC1	75.9	73.6			10	< 50		< 50		< 50	< 50		< 50

More lines, now with the values ahead:

inhibition [1] [%]	inhibition [2] [%]	inhibition [3] [%]	inhibition [4] [%]	IC50 [5] [nM]	inhibition [6] [%]	inhibition [7] [%]	inhibition [8] [%]	inhibition [9] [%]	inhibition [10] [%]	inhibition [11] [%]	inhibition [12] [%]	inhibition [13] [%]	Structure (SMILES)
< 50	76	< 50	< 50	17	< 50	< 50	< 50	< 50	< 50	< 50	< 50	< 50	CC(=O)N1CCN(c2cc(-c3cnc4c(c3)N(Cc3cc(Cl)ccc3C(F)(F)F)CCN4)ccn2)CC1
< 50	< 50	< 50	< 50		< 50	< 50	< 50	< 50	< 50	< 50	< 50	< 50	CN1CCN(c2ccc(-c3cnc4c(c3)N(Cc3cc(Cl)ccc3C(F)(F)F)CCN4)cn2)CC1
< 50	58	< 50	< 50	33	< 50	< 50	< 50	< 50	< 50	< 50	< 50	< 50	CN1CCN(c2ccc(-c3cnc4c(c3)N(Cc3cc(F)ccc3F)CCN4)cn2)CC1
< 50	72	< 50	< 50	11	< 50	< 50	< 50	< 50	< 50	< 50	< 50	< 50	CN1CCN(c2ccc(-c3cnc4c(c3)N(Cc3cc(Cl)ccc3Cl)CCN4)cn2)CC1
83	72	< 50	< 50		82	< 50	< 50	< 50	< 50	< 50	< 50	< 50	CN1CCN(c2ccc(-c3cnc4c(c3)N(Cc3c(F)ccc(F)c3Cl)CCN4)cn2)CC1

Reference: ChEMBL document CHEMBL1165965, “Synthesis and structure-activity relationships of 1,2,3,4-tetrahydropyrido[2,3-b]pyrazines as potent and selective inhibitors of the anaplastic lymphoma kinase” (Bioorg Med Chem, 2010)
